According to ChEMBL document CHEMBL5712089, “Targeting clinical epigenetic reprogramming for chemoprevention of metabolic and viral hepatocellular carcinoma” (Gut, 2021):
Activity calls are given as the source filed them. No cut-off for these calls is given here.

Key:
Huh-7.5.1 [1] = test: Inhibition of Histone acetyltransferase in human Huh7.5.1 cells infected with hepatitis C virus assessed as effect on viral load; assay type: cell-based
Huh-7.5.1 [2] = test: Inhibition of Histone acetyltransferase in human Huh7.5.1 cells assessed as hepatitis C virus-induced EGF mRNA level measured after 72 hrs; assay type: cell-based
How it was run: (§1)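 Huh7.5.1 cells differentiated with dimethyl sulfoxide, then infected with HCV until they expressed the poor-prognosis status of the prognostic liver signature. Infected cells were then incubated with chromatin modifier/reader inhibitors. Concentrations were chosen as non-toxic from MTT viability tests on non-infected differentiated cells at 72 h (n=3, viability relative to untreated cells).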

Huh-7.5.1 [3] = test: Inhibition of Histone acetyltransferase in human Huh7.5.1 cells assessed as hepatitis C virus-induced NFkappaB mRNA level measured after 72 hrs; assay type: cell-based; how it was run: as §1
Mus musculus [4] = test: Reduction of liver fibrosis in DEN/CDAHFD-induced NASH C57BL/6 mouse model assessed as decrease in Tgf gene expression at 50 mg/kg, IP for 5 days a week by qRT-PCR analysis; assay type: functional, organism-based; conditions: time 5.0 day
How it was run: (§2)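 DEN (35 mg/kg IP, day 15)/CDAHFD-fed male C57BL/6 mice were dosed IP 5 days/week from 12 weeks of age in 10% hydroxypropyl-β-cyclodextrin, or given vehicle. Livers were taken at 30 weeks and hepatic fibrotic and inflammatory gene expression was quantified by qRT-PCR, n=3 per group; means±SD, unpaired t-test.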

Mus musculus [5] = test: Antitumor activity in DEN/CDAHFD-induced NASH C57BL/6 mouse model assessed as decrease in tumor nodules at 50 mg/kg, IP for 5 days a week by sirus red staining based microscopic analysis; assay type: functional, organism-based; conditions: time 5.0 day
How it was run: (§3)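 Male C57BL/6 mice, single IP diethylnitrosamine 35 mg/kg on day 15. From 6 weeks of age fed CDAHFD (60 kcal% fat, 0.1% methionine). From 12 weeks, randomised to IP dosing 5 days/week, drug in 10% (2-hydroxypropyl)-β-cyclodextrin or vehicle alone. Livers harvested at 30 weeks; body weight, liver weight and tumour nodule counts recorded (n=8 per group), with H&E and Sirius red sections; means±SEM, unpaired t-test.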

Mus musculus [6] = test: Reduction of liver weight in DEN/CDAHFD-induced NASH C57BL/6 mouse model at 50 mg/kg, IP for 5 days a week; assay type: functional, organism-based; conditions: time 5.0 day; how it was run: as §3
Mus musculus [7] = test: Decrease in NFkappaB2 gene expression in DEN/CDAHFD-induced NASH C57BL/6 mouse model at 50 mg/kg, IP for 5 days a week by CHIP-qPCR assay; assay type: functional, organism-based; conditions: time 5.0 day
How it was run: (§4)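 ChIP-qPCR on livers of control, DEN/CDAHFD and treated DEN/CDAHFD mice (IP 5 days/week from week 12, harvest at 30 weeks) measured BRD4 recruitment to promoter-enhancer regions of the named genes, using BRD4 antibody against an IgG control. Groups were compared by Mann-Whitney U test.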

Mus musculus [8] = test: Reduction of liver fibrosis in DEN/CDAHFD-induced NASH C57BL/6 mouse model assessed as decrease in collagen proportional area at 50 mg/kg, IP for 5 days a week; assay type: functional, organism-based; conditions: time 5.0 day
How it was run: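 Fibrosis was scored as collagen proportional area by quantitative digital analysis of whole-scanned Sirius red-stained liver sections. Sections came from DEN/CDAHFD male C57BL/6 mice harvested at 30 weeks after IP dosing 5 days/week from week 12 (cyclodextrin vehicle), n=3 per group; means±SD.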

Mus musculus [9] = test: Decrease in EPCAM gene expression in DEN/CDAHFD-induced NASH C57BL/6 mouse model at 50 mg/kg, IP for 5 days a week by CHIP-qPCR assay; assay type: functional, organism-based; conditions: time 5.0 day; how it was run: as §4
Mus musculus [10] = test: Antitumor activity in DEN/CDAHFD-induced NASH C57BL/6 mouse model assessed as decrease in tumor nodules at 50 mg/kg, IP for 5 days a week by hematoxylin and eosin staining based microscopic analysis; assay type: functional, organism-based; conditions: time 5.0 day; how it was run: as §3
Mus musculus [11] = test: Reduction of liver inflammation in DEN/CDAHFD-induced NASH C57BL/6 mouse model assessed as decrease in Ccl2 gene expression at 50 mg/kg, IP for 5 days a week by qRT-PCR analysis; assay type: functional, organism-based; conditions: time 5.0 day; how it was run: as §2
Mus musculus [12] = test: Reduction of liver fibrosis in DEN/CDAHFD-induced NASH C57BL/6 mouse model assessed as decrease in Acta2 gene expression at 50 mg/kg, IP for 5 days a week by qRT-PCR analysis; assay type: functional, organism-based; conditions: time 5.0 day; how it was run: as §2
Mus musculus [13] = test: Decrease in SOX9 gene expression in DEN/CDAHFD-induced NASH C57BL/6 mouse model at 50 mg/kg, IP for 5 days a week by CHIP-qPCR assay; assay type: functional, organism-based; conditions: time 5.0 day; how it was run: as §4
Mus musculus [14] = test: Effect on c-Myc expression in DEN/CDAHFD-induced NASH C57BL/6 mouse model at 50 mg/kg, IP for 5 days a week by Western blot analysis; assay type: functional, organism-based; conditions: time 5.0 day
How it was run: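 Liver lysates from control/PBS, vehicle and treated DEN/CDAHFD mice (n=3 each; 30 weeks; IP 5 days/week in 10% hydroxypropyl-β-cyclodextrin) were probed by western blot for c-Myc. Blots from six animals were quantified by densitometry and compared by unpaired t-test.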

Mus musculus [15] = test: Reduction of liver inflammation in DEN/CDAHFD-induced NASH C57BL/6 mouse model assessed as decrease in TNFa gene expression at 50 mg/kg, IP for 5 days a week by qRT-PCR analysis; assay type: functional, organism-based; conditions: time 5.0 day; how it was run: as §2
Mus musculus [16] = test: Reduction of liver fibrosis in DEN/CDAHFD-induced NASH C57BL/6 mouse model assessed as decrease in Col1A gene expression at 50 mg/kg, IP for 5 days a week by qRT-PCR analysis; assay type: functional, organism-based; conditions: time 5.0 day; how it was run: as §2
Mus musculus [17] = test: Effect on body weight in DEN/CDAHFD-induced NASH C57BL/6 mouse model at 50 mg/kg, IP for 5 days a week; assay type: functional, organism-based; conditions: time 5.0 day; how it was run: as §3
Mus musculus [18] = test: Antitumor activity in DEN/CDAHFD-induced NASH C57BL/6 mouse model assessed as decrease in number of tumor at 50 mg/kg, IP for 5 days a week; assay type: functional, organism-based; conditions: time 5.0 day; how it was run: as §3
Mus musculus [19] = test: Decrease in KRT7 gene expression in DEN/CDAHFD-induced NASH C57BL/6 mouse model at 50 mg/kg, IP for 5 days a week by CHIP-qPCR assay; assay type: functional, organism-based; conditions: time 5.0 day; how it was run: as §4

| SMILES | inhibition (Huh-7.5.1 [1]) | inhibition (Huh-7.5.1 [2]) | inhibition (Huh-7.5.1 [3]) | inhibition (Mus musculus [4]) | inhibition (Mus musculus [5]) | inhibition (Mus musculus [6]) | inhibition (Mus musculus [7]) | inhibition (Mus musculus [8]) | inhibition (Mus musculus [9]) | inhibition (Mus musculus [10]) | inhibition (Mus musculus [11]) | inhibition (Mus musculus [12]) | inhibition (Mus musculus [13]) | Activity (Mus musculus [14]) | inhibition (Mus musculus [15]) | inhibition (Mus musculus [16]) | Activity (Mus musculus [17]) | inhibition (Mus musculus [18]) | inhibition (Mus musculus [19]) |
| --- | --- | --- | --- | --- | --- | --- | --- | --- | --- | --- | --- | --- | --- | --- | --- | --- | --- | --- | --- |
| CC1=NN(c2ccc(C(=O)O)cc2)C(=O)/C1=C\c1ccc(-c2cc(C)c(C)cc2[N+](=O)[O-])o1 | inactive | – | – | – | – | – | – | – | – | – | – | – | – | – | – | – | – | – | – |
| COc1cc(/C=C/c2cc(/C=C/c3ccc(O)c(OC)c3)n(-c3ccc(C(=O)O)cc3)n2)ccc1O | inactive | Active | Active | – | – | – | – | – | – | – | – | – | – | – | – | – | – | – | – |
| Cc1sc2c(c1C)C(c1ccc(Cl)cc1)=N[C@@H](CC(=O)OC(C)(C)C)c1nnc(C)n1-2 | – | – | – | Active | Active | Active | Active | Active | Active | Active | Active | Active | Active | inactive | Active | Active | inactive | Active | Active |
